In data set [1] the target is T1, Neutrophil elastase (Homo sapiens, UniProt P08246).
T1 sequence (P08246 whole entry): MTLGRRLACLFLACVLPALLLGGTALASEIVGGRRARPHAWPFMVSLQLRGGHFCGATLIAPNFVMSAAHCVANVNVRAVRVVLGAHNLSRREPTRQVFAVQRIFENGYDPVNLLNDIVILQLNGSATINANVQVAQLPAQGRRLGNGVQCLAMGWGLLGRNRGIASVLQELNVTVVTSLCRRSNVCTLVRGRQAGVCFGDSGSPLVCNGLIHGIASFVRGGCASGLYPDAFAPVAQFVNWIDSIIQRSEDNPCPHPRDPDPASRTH
The experiment in a line: Inhibition of human neutrophil elastase using N-methylsuccinyl-Ala-Ala-Pro-Val-7-amino-4-methylcoumarin as substrate measured for every 30 sec for 10 mins by fluorescence based assay.

Data set [2] in a line: Stability of compound in PBS at pH 7.4 assessed as half life by spectrophotometry. As to conditions: buffer; call rule not given here. Type of data set: physicochemical. The method in brief:
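Spontaneous hydrolysis measured at 20 °C in 0.05 M phosphate buffer, pH 7.4, with compound at 20 μM. Absorbance was read at each compound's characteristic maximum over time until it stopped falling (A∞). k' was taken from the slope of log(At − A∞) versus time, and t1/2 = 0.693/k'.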

For orientation: IC50 means the midpoint of a concentration-inhibition curve. Consider `CCOC(=O)c1nn(C(=O)c2cccc(C)c2)c2ncccc12`, for which the IC50 in data set [1] (read-out: IC50) was 2000 nM.

Consider `N#Cc1cn(C(=O)C2CC2)c2cnccc12`, for which the IC50 in data set [1] (read-out: IC50) was 183 nM.

For `O=C(C1CC1)n1nc([N+](=O)[O-])c2cccnc21`, the IC50 in data set [1] (read-out: IC50) amounted to 21 nM. The t1/2 in data set [2] is 1.56 h.

Take `COc1cccc(NC(=O)c2cnc3cc(C)nn3c2C)c1`: the IC50 entry in data set [1] is “Not Active”.

Turning to `COc1cccc(CNC(=O)c2cnn3c(C)c(C(C)=O)cnc23)c1`, the IC50 result in data set [1] is given as “Not Active”.

Turning to `Cc1cccc(C(=O)n2cc(C#N)c3cnccc32)c1`, the t1/2 in data set [2] was determined as 2.722 h.

Consider `N#Cc1nn(C(=O)C2CC2)c2ncccc12`, for which the IC50 in data set [1] (read-out: IC50) came out at 34 nM.

Consider `Cc1cccc(C(=O)n2nc(C(F)(F)F)c3cccnc32)c1`, for which the IC50 in data set [1] (read-out: IC50) was determined as 420 nM.

`Cc1cccc(C(=O)n2nc(C#N)c3cccnc32)c1`: the IC50 in data set [1] (read-out: IC50) was determined as 330 nM.

For the molecule `Cc1cccc(C(=O)n2nc(C(=O)OC(C)C)c3cccnc32)c1`, the IC50 in data set [1] (read-out: IC50) worked out at 980 nM.

Take `N#Cc1nn(C(=O)C2CC2)c2ccncc12`: in data set [1] (read-out: IC50), the IC50 amounted to 79 nM. Moreover, the t1/2 in data set [2] came to 1.32 h.

In the case of `N#Cc1nn(Cc2ccccc2)c2ncccc12`, in data set [1], the IC50 result is “Not Active”.

Turning to `N#Cc1nn(C(=O)C2CCCC2)c2ncccc12`, the IC50 in data set [1] (read-out: IC50) stood at 140 nM.

`Cc1cccc(C(=O)n2nc(C#N)c3cnccc32)c1`: the half-maximal inhibitory concentration (IC50) in data set [1] (read-out: IC50) worked out at 10 nM. For the same molecule, in data set [2], the t1/2 was 0.203 h.

Take `COc1cccc(CNC(=O)c2cnc3cc(C(C)(C)C)nn3c2C)c1`: the 50% inhibitory concentration (IC50) result in data set [1] is reported as “Not Active”.

Consider `CCOC(=O)c1nn(C(=O)C2CC2)c2ccncc12`, for which the IC50 in data set [1] (read-out: IC50) is 69 nM. Also, the t1/2 in data set [2] is 7.28 h.

With `CCOC(=O)c1nn(C(=O)c2cccc(C)c2)c2ccncc12`, the IC50 in data set [1] (read-out: IC50) stood at 16 nM. In data set [2], the t1/2 was found to be 2.45 h.

As to `O=C(C1CC1)n1nc(C(F)(F)F)c2cnccc21`, the IC50 in data set [1] (read-out: IC50) stood at 87 nM. Further, the t1/2 in data set [2] came out at 6.435 h.

For `COc1cccc(CNC(=O)c2cnc3c(Cl)c(C(C)(C)C)nn3c2C)c1`, the IC50 result in data set [1] is “Not Active”.

`COc1cccc(NC(=O)c2cnc3c(Cl)c(C(C)(C)C)nn3c2C)c1`: in data set [1], the IC50 entry is given as “Not Active”.

Take `COc1cccc(NC(=O)c2cnn3c(C)c(C(C)=O)cnc23)c1`: the IC50 result in data set [1] was “Not Active”.

`Nc1nn(C(=O)C2CC2)c2ncccc12`: the IC50 in data set [1] (read-out: IC50) was found to be 9900 nM.

On to `N#Cc1cn(C(=O)C2CC2)c2cccnc12`, for which the half-maximal inhibitory concentration (IC50) in data set [1] (read-out: IC50) was 23 nM. Also, the t1/2 in data set [2] is 4.472 h.

In the case of `Cc1ccc(C(=O)n2nc(C#N)c3cccnc32)cc1`, the IC50 in data set [1] (read-out: IC50) stood at 1500 nM.

Consider `O=C(C1CC1)n1ccc2nccnc21`, for which the half-inhibitory concentration (IC50) in data set [1] (read-out: IC50) stood at 7900 nM.

In the case of `COc1cccc(CNC(=O)c2cnc3cc(C)nn3c2C)c1`, the IC50 result in data set [1] is recorded as “Not Active”.

Turning to `Cc1cccc(C(=O)n2cc(C#N)c3ncccc32)c1`, the t1/2 in data set [2] is 1.28 h.

As to `N#Cc1nn(C(=O)C2CCCCC2)c2ncccc12`, in data set [1] (read-out: IC50), the IC50 was 1100 nM.

Turning to `N#Cc1cn(C(=O)C2CC2)c2nccnc12`, the t1/2 in data set [2] was found to be 1.677 h.

With `N#Cc1nn(C(=O)c2ccccc2)c2ncccc12`, the IC50 in data set [1] (read-out: IC50) turned out to be 160 nM.

On to `Cc1cccc(C(=O)n2nc(C)c3cnccc32)c1`, for which, in data set [1] (read-out: IC50), the IC50 worked out at 760 nM.

On to `O=C(C1CC1)n1nc(C(F)(F)F)c2cccnc21`, for which the 50% inhibitory concentration (IC50) in data set [1] (read-out: IC50) worked out at 50 nM. In addition, the t1/2 in data set [2] amounted to 14.7 h.

For `COc1cccc(NC(=O)c2cnc3cc(C(C)(C)C)nn3c2C)c1`, the IC50 result in data set [1] is reported as “Not Active”.

For the molecule `Cc1cccc(C(=O)n2nc(C(F)(F)F)c3cnccc32)c1`, the IC50 in data set [1] (read-out: IC50) was found to be 33 nM. Besides, the t1/2 in data set [2] came to 1.777 h.

The record behind these values is ChEMBL document CHEMBL4673306, “Exploration of nitrogen heterocycle scaffolds for the development of potent human neutrophil elastase inhibitors” (Bioorg Med Chem, 2021).
